We go through nine compounds from ChEMBL document CHEMBL2203222, “Mannich bases of scutellarein as thrombin-inhibitors: design, synthesis, biological activity and solubility” (Bioorg Med Chem, 2012).

The structures appear in SMILES notation. In brackets after ≈: the same amount, converted by molar mass.

In series [1] the test system is Plasma. Nature of the series: Antithrombin activity in New Zealand white rabbit plasma assessed as activated partial thromboplastin time at 25 uM by coagulometer. In kind it is functional, Oryctolagus cuniculus.
Series [2] concerns Radical scavenging activity. The series is described as follows: Antioxidant activity assessed as inhibition of DPPH radical by spectrophotometric analysis […]. It counts as functional. The gist of the method: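 Sample in DMSO mixed with an equal volume of 0.2 mM ethanolic DPPH. Test compounds spanned […], alongside reference antioxidants and a DMSO control. Reaction ran 30 min at 25 °C, then absorbance was read at 517 nm on a microplate reader. Scavenging % = (1 − A_test/A_control) × 100, with A_control taken from DMSO alone.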

Series [3] concerns Plasma. Nature of the series: Antithrombin activity in New Zealand white rabbit plasma assessed as thrombin time at 25 uM by coagulometer. In kind it is functional, Oryctolagus cuniculus.
Series [4] can be described thus: Solubility of the compound in water by UV-visible spectrophotometry relative to scutellarein. In kind it is physicochemical.
Series [5] deals with Plasma. The series is described as follows: Antithrombin activity in New Zealand white rabbit plasma assessed as prothrombin time at 25 uM by coagulometer. It counts as functional, Oryctolagus cuniculus.
Series [6] in a line: Solubility of the compound in water by UV-visible spectrophotometry. It counts as physicochemical.
Series [7] relates to Plasma. The series is described as follows: Antithrombin activity in New Zealand white rabbit plasma assessed as fibrinogen content at 25 uM by coagulometer. It counts as functional, Oryctolagus cuniculus.
The nature of series [8]: Absolute bioavailability in po dosed Beagle dog. Particulars: in vivo. In kind it is ADME, organism-based, Canis lupus familiaris.

By IC50 is commonly meant the point on the concentration scale where inhibition reaches its midpoint. A word on the solubility: it is the concentration that dissolves in the medium under given conditions. Regarding `CCCCN1CCN(Cc2c(O)c(O)c(O)c3c(=O)cc(-c4ccc(O)cc4)oc23)CC1`, in the series with Plasma [1], the APTT is listed as 35.01 s. In addition, the IC50 in series [2] amounted to 32.7 µM. Besides, the TT in the series on Plasma [3] is 13.45 s. The “fold change (FC)” value in series [4] is 1.31. For the same compound, the PT in the series on Plasma [5] turned out to be 7.4 s. The compound also displayed a solubility in series [6] of 9.11 µM (≈ 4.01 µg/mL). Besides, in the series on Plasma [7], the Activity turned out to be 5.56 g/L.
As for `O=c1cc(-c2ccc(O)cc2)oc2cc(O)c(O)c(O)c12` [SCUTELLAREIN], the APTT in the series on Plasma [1] was found to be 33.36 s. Also, in series [2], the IC50 is 24 µM. For the same compound, in the series on Plasma [3], the TT was 10.25 s. The PT in the series with Plasma [5] is reported as 7.34 s. Also, in series [6], the solubility was 6.95 µM (≈ 1.99 µg/mL). Further, in the series with Plasma [7], the Activity is reported as 5.96 g/L.
As to `O=c1cc(-c2ccc(O)cc2)oc2c(CN3CCOCC3)c(O)c(O)c(O)c12`, the APTT in the series with Plasma [1] was 35.48 s. In series [2], the IC50 amounted to 30.9 µM. Besides, the TT in the series with Plasma [3] stood at 14.48 s. The “fold change (FC)” value in series [4] is 1.67. In the series on Plasma [5], the PT amounted to 7.84 s. Moreover, the solubility in series [6] was determined as 11.6 µM (≈ 4.48 µg/mL). Moreover, in the series with Plasma [7], the Activity came out at 5.26 g/L.
With `CN(C)Cc1c(O)c(O)c(O)c2c(=O)cc(-c3ccc(O)cc3)oc12`, the APTT with Plasma [1] is 34.23 s. Also, in series [2], the IC50 turned out to be 26.5 µM. Besides, the TT with Plasma [3] is recorded as 12.58 s. In series [4], the “fold change (FC)” value came out at 1.23. In addition, the PT in the series with Plasma [5] came out at 7.45 s. Further, the solubility in series [6] was 8.58 µM (≈ 2.95 µg/mL). In the series with Plasma [7], the Activity is reported as 5.56 g/L.
For `CN1CCN(Cc2c(O)c(O)c(O)c3c(=O)cc(-c4ccc(O)cc4)oc23)CC1`, in the series on Plasma [1], the APTT amounted to 35.42 s. The IC50 in series [2] turned out to be 32.5 µM. For the same compound, in the series on Plasma [3], the TT is reported as 14.4 s. The “fold change (FC)” value in series [4] worked out at 1.05. Besides, the PT in the series on Plasma [5] worked out at 7.71 s. The same compound gave a solubility in series [6] of 7.28 µM (≈ 2.9 µg/mL). The Activity in the series with Plasma [7] stood at 5.46 g/L.
Regarding `CC(C)N(Cc1c(O)c(O)c(O)c2c(=O)cc(-c3ccc(O)cc3)oc12)C(C)C`, the APTT in the series on Plasma [1] was determined as 34.52 s. Further, the IC50 in series [2] came to 30.1 µM. The TT with Plasma [3] was 11.75 s. For the same compound, the “fold change (FC)” value in series [4] came out at 1.15. In addition, the PT in the series on Plasma [5] amounted to 7.47 s. The compound also gave a solubility in series [6] of 7.97 µM (≈ 3.18 µg/mL). Moreover, the Activity in the series with Plasma [7] turned out to be 5.54 g/L.
Consider `CCN1CCN(Cc2c(O)c(O)c(O)c3c(=O)cc(-c4ccc(O)cc4)oc23)CC1`, for which the APTT in the series on Plasma [1] worked out at 35.15 s. Further, in series [2], the IC50 stood at 32.4 µM. Besides, the TT with Plasma [3] was determined as 14.13 s. Besides, the “fold change (FC)” value in series [4] stood at 1.02. For the same compound, the PT in the series with Plasma [5] came out at 7.41 s. This compound yielded a solubility in series [6] of 7.07 µM (≈ 2.92 µg/mL). In addition, the Activity in the series with Plasma [7] came to 5.54 g/L.
The term bioavailability denotes dose-corrected exposure relative to a reference, in per cent. Lower therefore signals little systemic uptake. In series [8], `O=C(O)[C@H]1O[C@@H](Oc2cc3oc(-c4ccc(O)cc4)cc(=O)c3c(O)c2O)[C@H](O)[C@@H](O)[C@@H]1O` [SCUTELLARIN] returned a bioavailability of 0.4%.
For the compound `CCN(CC)Cc1c(O)c(O)c(O)c2c(=O)cc(-c3ccc(O)cc3)oc12`, the APTT in the series with Plasma [1] turned out to be 34.62 s. In addition, the IC50 in series [2] stood at 25 µM. In addition, in the series with Plasma [3], the TT turned out to be 12.63 s. Moreover, the “fold change (FC)” value in series [4] is recorded as 1.11. In the series with Plasma [5], the PT came out at 7.55 s. Also, in series [6], the solubility was 7.71 µM (≈ 2.86 µg/mL). For the same compound, the Activity in the series on Plasma [7] stood at 5.36 g/L.
